Screening data from PubChem.
Myeloid diff MLP – compounds promoting myeloid differentiation; 360,000 tested, 1% active; calls only at 10 µM; ER-HoxA9 myeloid progenitors, lysozyme-GFP differentiation, flow cytometry; AID 624256;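 active = normalized GFP-positive differentiation at or above the plate's own cutoff, the solvent-only control mean plus 3 SD; inconclusive = no clear call, values can overlap the other calls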;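 note: cells exposed to compound for four days before flow analysis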
T cell modulator – T cell immune modulation candidate | 2C CD8+ T cell-vesicle binding, flow cytometry; active compounds read low | response (vesicle binding), % at 7 µM | 330,000 tested, 0.068% active | AID 2052;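 active = response, share of CD8 T cells binding vesicles, and their 90th percentile fluorescence all below set limits, cut at about 80% in these data, passing the limit was not always enough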;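 note: values below 100% mean blocked vesicle binding to the CD8+ T cells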
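Assay system – 2C mouse CD8+ T cells · Also added – QL9-loaded Drosophila micro-vesicles · Timing – Cell–vesicle co-incubation 1.5 h at 37 °C, staining 20 min on ice · Signal – flow cytometry of vesicle-bound cells · Measure – percent CD8+ FL2 mean versus row control · Controls – Peptide-free naked vesicles (low) and QL9 vesicles with 0.7% DMSO vehicle (high)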
SKN-1 block – C. elegans SKN-1 inhibition. C. elegans VP596 Pgst-4::GFP/RFP ratio, acrylamide-induced, 24 h. inhibition, % at 21.8 µM. 360,000 tested, 0.49% active. AID 624304;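 active = interference check ratio from 0.5 to 1.5 plus GFP to RFP signal ratio inhibition reaching or exceeding a fixed threshold, cut at about 30% in these data, passing the limit was not always enough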
Rin1-Abl PPI inh – human Rin1-Abl interaction inhibition; inhibition, % at 7.35 µM; TR-FRET Rin1/Abl binding, biochemical; P00519+Q13671; 360,000 tested, 0.4% active; in the data active = inhibition above about 5%, passing the limit was not always enough
Rce1 inhib – yeast Ras-converting enzyme inhibition. calls only. yeast membranes, quenched prenylated peptide cleavage fluorescence. 290,000 tested, 0.27% active;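 active = fall in fluorescence gain of 50% or more versus controls, with final raw signal at or below 3038400; inconclusive = same 50% fall but final raw signal above 3038400; inactive = fall in fluorescence gain under 50%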;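 note: plate controls were neutral control wells for no effect and wells lacking membranes for full effect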
GRK2 inh – inhibitors of human GRK2 displacing RNA aptamer | bead flow cytometry, FAM-aptamer displacement from GRK2 | inhibition of aptamer binding, % at 10 µM | 330,000 tested, 0.59% active;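 active = inhibition of aptamer binding above 40%, roughly 3 SD of noise, on plates passing a quality check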;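 note: median bead fluorescence of bound FAM aptamer so fluorescent compounds give negative values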
Active calls of the source: *; i = inactive; ? = inconclusive; / = not tested or not shown; + = active, no number. In the library only some 2.6% were active in any assay of this set; here they are far more common.

SMILES	Myeloid diff MLP	T cell modulator	SKN-1 block	Rin1-Abl PPI inh	Rce1 inhib	GRK2 inh
O=C(C1CCN(S(=O)(=O)c2c(Cl)cccc2Cl)CC1)N1CCCC1	i	380	35*	0	/	1
Cc1cccc(C=Nc2ccc3c4c(cccc24)CC3)c1O	+	159	4	3	i	1
CCOc1ccc(NC(=O)CC(NCc2ccccn2)C(=O)O)cc1 (centres undefined)	i	396	-5	4	i	1
COC(=O)/C=C/c1c(C)nc(NCc2ccccc2)nc1Cl	+	270	18	-3	i	4
O=C(c1nc[nH]c1C(=O)N1CCc2ccccc2C1)N1CCc2ccccc2C1	i	293	38*	4	/	0
CCN1C(=O)[C@@H]2Cc3c([nH]c4ccccc34)C(c3cc(OC)c(OC)c(OC)c3)N2C1=S (some centres undefined)	+	138	-14	3	i	1
O=c1ccc2cc3c([nH]c4ccc(Br)cc43)oc-2c1O	?	535	28	37*	i	5
Cc1ccc(C(=O)Nc2ncccc2S(=O)(=O)c2ccccc2)cc1	i	187	-3	-2	i	0
O=C(Cn1c2ccccc2c(=O)c2ccccc21)Nc1ccccc1F	i	243	11	-16	+	1
CC(=O)N1N=C(c2ccc(C)cc2)CC1c1ccc2c(c1)OCO2 (centres undefined)	i	449	-9	3	i	1
CCOc1ccc(NC(=O)/C(C#N)=C/c2ccc(N3CCCC3)c(C)c2)cc1	+	758	16	-1	/	1
COc1ccc(/C=C(\C#N)C(=O)Nc2cc(S(=O)(=O)N3CCOCC3)ccc2N2CCCC2)cc1	i	267	11	-5	i	3
N#C/C(=C(/O)COC(=O)c1ccc(C#N)cc1)c1nc2ccccc2s1	+	126	5	2	i	1
O=[N+]([O-])c1ccc(CSC2=NCCS2)cc1	i	172	32	-2	i	2
Fc1ccc(OCc2nc(-c3cccs3)no2)cc1	i	798	39*	4	i	0
O=C1NC(c2ccc(Br)cc2)Nc2ccccc21 (centres undefined)	i	199	6	1	+	2
COCCN(C(=O)COC(=O)c1cc(C)oc1C)c1c(N)n(Cc2ccccc2)c(=O)[nH]c1=O	i	384	7	1	i	0
CC[C@@]1(C(=O)OC)N[C@H](CN(C)S(=O)(=O)c2ccc(OC(F)(F)F)cc2)[C@@H]2C(=O)N(C)C(=O)[C@@H]21	i	242	-5	-1	/	0
O=C(/C=C/c1ccccc1)Nc1nc(-c2ccncc2)cs1	i	193	-9	-6	/	0
N#CCC(=O)Nc1ccc(C(=O)OC(C(=O)Nc2ccc([N+](=O)[O-])cc2Br)c2ccccc2)cc1 (centres undefined)	i	/	-4	1	/	/
CCOC(=O)c1c(C)[nH]c(C(=O)COC(=O)c2[nH]c(C)c(C(C)=O)c2C)c1C	+	464	18	2	i	2
C/C(=N\N)c1c(-c2ccccc2)c2cc(C)ccc2[nH]c1=O	i	61	3	-2	i	0
COC(=O)c1sc2cc([N+](=O)[O-])cc(SCC(C)C)c2c1N	+	187	2	1	i	0
Cc1cccc(NC(=O)CNCC(=O)Nc2cccc(C)c2C)c1C	i	325	18	0	i	5
Cc1cc(Br)c(NC(=O)c2c(-c3c(Cl)cccc3Cl)noc2C)c(Br)c1	i	26*	0	1	i	0
SMILES	Myeloid diff MLP	T cell modulator	SKN-1 block	Rin1-Abl PPI inh	Rce1 inhib	GRK2 inh
Nc1cnc(Nc2ccc(Br)cc2)nc1N	+	123	27	2	i	0
CCC(NC(=O)C(C)NC)C(=O)N1CCCC1C(=O)NC1CCCc2ccccc21 (centres undefined)	i	597	-4	2	/	36
O=C(Nc1cccc(-c2csc(Nc3ccccc3)n2)c1)c1ccccc1	i	i	46*	-4	i	2
CC(=O)c1sc(NC(=O)c2ccc(Cn3cc(Br)cn3)o2)nc1C	i	167	4	-5	i	0
C=CCN=c1scc(-c2ccccc2)n1/N=C/c1ccccn1	+	213	7	-2	i	2
O=C(O)c1cccc(-n2cccc2/C=C2\NC(=O)N(Cc3ccc(F)cc3)C2=O)c1	i	690	6	2	i	13
O=C(O)c1cccc(NS(=O)(=O)c2cccc(C(=O)Nc3ccccc3[N+](=O)[O-])c2)c1	i	297	19	0	i	1
O=C(NC1(C(F)(F)F)NC(=O)N(Cc2ccccc2)C1=O)c1cccnc1 (centres undefined)	i	200	-9	0	i	1
Cc1cccc2c(=O)n3c(cc12)-c1[nH]c2ccccc2c1CC3	i	/	15	3	/	/
CCN(CC)CCOC(=O)C(Cc1cccc2ccccc12)CC1CCCO1 (centres undefined)	i	343	-13	2	i	6
CC[n+]1c(/C=C/N(C)c2ccccc2)oc2ccc(F)cc21	?	243	-9	-6	i	0
COc1ccc(-n2c(=S)[nH]c3cc(C(=O)NCc4ccco4)ccc3c2=O)cc1OC	i	369	24	-1	i	1
CCOC(=O)c1cc(-c2ccc(/C=N\n3cnnc3)o2)ccc1Cl	i	194	8	-2	i	4
O=C1/C(=C/c2ccc(C(=O)O)cc2)CCC/C1=C\c1ccc(C(=O)O)cc1	i	i	-7	0	i	3
CC(C)C(c1nnnn1Cc1ccco1)N1CCN(C2CCCC2)CC1 (centres undefined)	i	200	51*	1	i	2
CCc1cc(/C(Cc2ccccn2)=N\O)c(O)cc1O	+	418	-16	4	i	0
CC(COC(=O)c1ccccc1)(COC(=O)c1ccccc1)/[N+]([O-])=C/c1ccccc1	i	256	4	-5	i	3
O=C(COc1ccc(Br)cc1)NCC1COc2ccccc2O1 (centres undefined)	i	292	13	0	/	0
CC(C)c1nc(SCC(=O)NC2CCCC2)c2ccccc2n1	+	168	6	-1	/	0
Cc1c(C(=O)OCC(=O)NCc2ccco2)oc2ccccc12	i	65*	-19	2	/	0
O=C(CSc1nc2ccccc2c(=O)[nH]1)Nc1ccc(C(=O)O)cc1	i	360	6	0	i	0
COc1ccc2cc3c(N)nn(C(=O)c4cccc([N+](=O)[O-])c4)c3nc2c1	i	145	3	-4	i	73*
COCCCNC(=O)C[C@@H]1C[C@@]2(C(=O)OC)CCCCC=C2N(Cc2cccc3ccccc23)C1=O	i	/	5	/	/	/
O=C(/C=C/c1ccc(Br)cc1)c1ccc(NC2=NCCCS2)cc1	i	226	83*	2	i	0
Cc1nn(C)c(C)c1N1C(=O)c2cccc3c(Br)ccc(c23)C1=O	+	268	8	-9	/	0
CN(N=Cc1ccc([N+](=O)[O-])cc1)c1ccccn1	i	/	48*	2	/	/
COc1ccc(OC)c(NC(=O)c2ccccc2N(C)S(=O)(=O)c2ccc(C)cc2)c1	i	131	-4	2	i	2
Cc1cc(NC(=O)CSc2nc3ccccc3c(=O)n2Cc2ccc(F)cc2)no1	i	319	32*	-1	i	1
